The target in test [1] is T1, Cyclin-dependent kinase 14 (Homo sapiens, UniProt O94921). In words: Inhibition of FLAG-tagged CDK14 (unknown origin) expressed in human HEK293 cells assessed as blocking of CDK14 pulldown up to 1000 nM incubated for 4 hrs by biotinylated JNK-IN- based pull down assay. The class given is cell-based. The method, boiled down: (§1)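 Cells were treated with compound at various doses for 4 h and then lysed. Lysates were incubated with biotinylated JNK-IN-7 and captured on streptavidin-coated beads. CDK14 capture was detected by western blot.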
T1 sequence (O94921 whole entry): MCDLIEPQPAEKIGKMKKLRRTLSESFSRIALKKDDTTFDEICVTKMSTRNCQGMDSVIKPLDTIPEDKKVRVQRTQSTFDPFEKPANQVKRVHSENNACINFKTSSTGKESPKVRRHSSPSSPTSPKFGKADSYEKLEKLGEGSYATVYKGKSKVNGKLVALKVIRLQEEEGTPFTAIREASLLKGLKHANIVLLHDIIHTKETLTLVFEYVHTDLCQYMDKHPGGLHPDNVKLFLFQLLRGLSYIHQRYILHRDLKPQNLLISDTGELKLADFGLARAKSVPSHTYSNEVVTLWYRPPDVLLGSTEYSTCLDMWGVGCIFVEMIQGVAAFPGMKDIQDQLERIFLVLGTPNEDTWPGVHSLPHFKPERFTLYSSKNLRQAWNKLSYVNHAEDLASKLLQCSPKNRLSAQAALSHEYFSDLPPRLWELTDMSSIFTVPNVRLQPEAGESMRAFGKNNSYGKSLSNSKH

Test [2] concerns the target Cyclin-dependent kinase 14/Cyclin-Y (Homo sapiens, UniProt O94921). In words: Inhibition of recombinant GST-tagged human full length CDK14/cyclin Y (2 to end residues) preincubated for 30 mins by Lantha screen eu binding assay. The class given is protein-complex assay. The method, boiled down:
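CDK14 binding was measured in a LanthaScreen binding assay. IC50 is the average of three replicates, reported ± standard error.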

The test system of a further test is HCT-116. The test can be described thus: Antiproliferative activity against human HCT116 cells assessed as reduction in cell viability after 72 hrs by cell titer glo-based luminescence assay. The class given is functional. Particulars: HCT-116, 72 h. On the technique in general: ATP-based viability assays read luminescence as a measure of living cells.
For test [3], the target named is T1, Cyclin-dependent kinase 14. In words: Inhibition of FLAG-tagged CDK14 (unknown origin) expressed in human HEK293 cells assessed as blocking of CDK14 pulldown incubated for 4 hrs by biotinylated JNK-IN- based pull down assay. The class given is cell-based. The method, boiled down: as §1
Test [4] deals with T1, Cyclin-dependent kinase 14. The test can be described thus: Inhibition of FLAG-tagged CDK14 (unknown origin) expressed in human HEK293 cells assessed as blocking of CDK14 pulldown at 500 to 1000 nM incubated for 4 hrs by biotinylated JNK-IN- based pull down assay. The class given is cell-based. The method, boiled down:
as §1

Test [5] addresses Cyclin-dependent kinase 18 (Homo sapiens) (UniProt Q07002). In words: Inhibition of CDK18 in human HCT116 cells at 1 uM incubated for 4 hrs by KINATIV live cell profiling protocol based assay. The method, boiled down: (§2)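 Cellular kinase selectivity was profiled on the KiNativ platform, with compounds tested at 1 μM.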
For test [6], the target named is Cyclin-dependent kinase 16 (Homo sapiens) (UniProt Q00536). In words: Inhibition of CDK16 in human HCT116 cells at 1 uM incubated for 4 hrs by KINATIV live cell profiling protocol based assay. The method, boiled down: as §2
Cyclin-dependent kinase 16 (Homo sapiens), sequence (Q00536 whole entry): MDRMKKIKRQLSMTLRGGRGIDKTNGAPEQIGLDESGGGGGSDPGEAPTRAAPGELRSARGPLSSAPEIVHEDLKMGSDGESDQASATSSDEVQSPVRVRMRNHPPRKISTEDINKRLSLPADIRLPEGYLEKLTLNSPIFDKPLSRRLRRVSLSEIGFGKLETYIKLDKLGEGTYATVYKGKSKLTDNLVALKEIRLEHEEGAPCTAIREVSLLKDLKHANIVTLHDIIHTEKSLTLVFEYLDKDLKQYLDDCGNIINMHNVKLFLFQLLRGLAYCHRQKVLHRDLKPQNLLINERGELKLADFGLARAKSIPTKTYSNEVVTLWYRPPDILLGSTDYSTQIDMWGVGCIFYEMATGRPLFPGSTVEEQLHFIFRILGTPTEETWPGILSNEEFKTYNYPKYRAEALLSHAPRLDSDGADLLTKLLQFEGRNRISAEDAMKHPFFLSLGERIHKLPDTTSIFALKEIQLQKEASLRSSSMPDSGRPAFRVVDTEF
The target of the next test is CDK2/Cyclin-Y (Homo sapiens, UniProt P24941+Q8ND76). In words: Inhibition of recombinant NanoLuc-tagged CDK2/cyclin Y expressed in human HCT116 cells at 1 uM incubated for 20 to 24 hrs by NanoBRET assay. The class given is cell-based. Background: Bioluminescence resonance energy transfer reports proximity on the nanometre scale.
The target of test [7] is Cyclin-dependent kinase 17 (Homo sapiens) (UniProt Q00537). The test can be described thus: Inhibition of CDK17 in human HCT116 cells at 1 uM incubated for 4 hrs by KINATIV live cell profiling protocol based assay. The method, boiled down: as §2
Cyclin-dependent kinase 17 (Homo sapiens), sequence (Q00537 whole entry, looked up): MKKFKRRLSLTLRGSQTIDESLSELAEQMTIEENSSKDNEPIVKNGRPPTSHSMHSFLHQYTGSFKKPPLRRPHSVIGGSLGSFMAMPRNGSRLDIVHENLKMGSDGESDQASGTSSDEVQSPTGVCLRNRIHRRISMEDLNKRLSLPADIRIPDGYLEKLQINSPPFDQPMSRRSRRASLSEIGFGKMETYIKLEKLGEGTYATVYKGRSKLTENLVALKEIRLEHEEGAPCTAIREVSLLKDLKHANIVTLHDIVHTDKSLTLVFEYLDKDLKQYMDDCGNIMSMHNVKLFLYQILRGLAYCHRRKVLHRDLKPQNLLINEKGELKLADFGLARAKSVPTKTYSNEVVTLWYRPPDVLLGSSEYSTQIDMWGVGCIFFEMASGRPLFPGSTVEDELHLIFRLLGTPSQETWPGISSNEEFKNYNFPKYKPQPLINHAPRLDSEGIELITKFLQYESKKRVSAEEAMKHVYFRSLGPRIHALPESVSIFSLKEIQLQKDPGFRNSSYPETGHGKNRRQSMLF

Inhibition and IC50 data for 7 molecules are collected here from ChEMBL document CHEMBL4433236, “Synthesis and structure activity relationships of a series of 4-amino-1H-pyrazoles as covalent inhibitors of CDK14” (Bioorg Med Chem Lett, 2019).

SMILES strings stand for the structures. Active and inactive are the calls of the source. The calls are words filed in the database; no cut-off is given here.

Cyclin-dependent kinase 14/Cyclin-Y, sequence (O94921 whole entry): as the sequence (O94921 whole entry) above
Cyclin-dependent kinase 14/Cyclin-Y, sequence (Q8ND76 whole entry, further chain): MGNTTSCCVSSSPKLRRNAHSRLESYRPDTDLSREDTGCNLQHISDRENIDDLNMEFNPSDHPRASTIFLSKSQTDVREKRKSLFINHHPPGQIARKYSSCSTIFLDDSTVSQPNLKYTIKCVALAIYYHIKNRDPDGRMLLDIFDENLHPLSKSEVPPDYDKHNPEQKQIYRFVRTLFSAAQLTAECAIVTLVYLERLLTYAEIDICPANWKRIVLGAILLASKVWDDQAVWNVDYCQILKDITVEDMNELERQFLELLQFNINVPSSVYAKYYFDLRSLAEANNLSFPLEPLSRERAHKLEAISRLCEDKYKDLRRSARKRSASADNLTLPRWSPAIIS
Cyclin-dependent kinase 18 (Homo sapiens), sequence (Q07002 whole entry): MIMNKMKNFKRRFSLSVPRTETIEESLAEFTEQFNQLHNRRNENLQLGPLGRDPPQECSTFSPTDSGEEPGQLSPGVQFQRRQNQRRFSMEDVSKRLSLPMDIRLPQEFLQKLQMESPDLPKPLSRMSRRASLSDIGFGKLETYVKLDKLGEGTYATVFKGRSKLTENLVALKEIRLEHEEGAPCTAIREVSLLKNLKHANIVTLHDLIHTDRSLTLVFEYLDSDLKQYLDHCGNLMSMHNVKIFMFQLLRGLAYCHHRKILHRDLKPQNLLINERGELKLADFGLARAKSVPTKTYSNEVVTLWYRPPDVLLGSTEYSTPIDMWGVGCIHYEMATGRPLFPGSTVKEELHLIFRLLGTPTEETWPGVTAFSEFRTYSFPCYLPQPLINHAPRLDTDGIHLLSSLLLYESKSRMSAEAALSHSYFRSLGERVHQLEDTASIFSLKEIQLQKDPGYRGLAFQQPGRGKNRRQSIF

A word on the inhibition: it is the share of the control response that was lost under treatment. In general, IC50 refers to the concentration that inhibits the measured activity by half. For `CN(C)CC/C=C/C(=O)Nc1ccc(S(=O)(=O)N2CC[C@@H](NC(=O)c3n[nH]cc3NC(=O)c3c(Cl)cccc3Cl)C2)cc1`, the inhibition entry in test [1] was “Active”. Further, the IC50 in [2] was 41 nM; with HCT-116 it was > 10000 nM; in test [3], > 1000 nM.

Turning to `CN(C)C/C=C/C(=O)Nc1cccc(C(=O)Nc2ccc(NC(=O)c3n[nH]cc3NC(=O)c3c(Cl)cccc3Cl)cc2)c1`, the inhibition result in [4] is “Active”. For the same molecule, the IC50 with HCT-116 stood at 38 nM; in [3] it was 1000 nM.

Consider `C=CC(=O)Nc1cccc(C(=O)Nc2ccc(NC(=O)c3n[nH]cc3NC(=O)c3c(Cl)cccc3Cl)c(C)c2)c1`, for which the IC50 in test [2] was > 1000 nM.

As for `CN(C)C/C=C/C(=O)Nc1cccc(S(=O)(=O)N2CCC(NC(=O)c3n[nH]cc3NC(=O)c3ccccc3)CC2)c1`, the IC50 in test [2] stood at 3 nM; with HCT-116, 440 nM; in test [3], 1000 nM.

As to `CN(C)C/C=C/C(=O)Nc1cccc(S(=O)(=O)N2CCC(NC(=O)c3n[nH]cc3NC(=O)c3c(Cl)cc(Cl)cc3Cl)CC2)c1`, the inhibition in test [5] is > 75%; in test [6] it was > 90%; in test [7], > 75%. In addition, the IC50 on CDK2/Cyclin-Y is 256 nM; in the test on HCT-116, 1140 to 5900 nM.

As to `Cc1cc(NC(=O)c2cccc(NC(=O)/C=C/CN(C)C)c2)ccc1NC(=O)c1n[nH]cc1NC(=O)c1c(Cl)cccc1Cl`, the IC50 in test [2] was > 1000 nM; in the test on HCT-116, 320 nM.

Turning to `C=CC(=O)Nc1cccc(C(=O)N2CCC(NC(=O)c3n[nH]cc3NC(=O)c3c(Cl)cccc3Cl)CC2)c1`, the inhibition result in [4] is “Active”. The IC50 in test [2] was 45 nM; in the test on HCT-116, 32 nM.
